Where “and” joins values, the source holds several entries; their conditions need not be identical. Identical values can stand only once. Entries after “also recorded” stand apart in the source; their conditions may differ.
Key:
[1] = Plasma pharmacokinetics of iptacopan; type: in vivo, human
Summary of the method: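 Plasma samples were taken predose on days 2, 15, 29 and 57, and at 0.25, 1, 2, 4 and 6 h post-dose on days 29 and 57. Doses were 25/50 mg twice daily for 4 weeks, then 100/200 mg twice daily. Assay was validated LC-MS/MS, LLOQ approximately 1 ng/mL. Cmax, AUC, Ctrough and Tmax were derived noncompartmentally.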

[2] = tested on: complement alternative pathway; experiment: Wieslab complement assay; type: in vivo, human; details: 200 mg twice daily; data not shown
Summary of the method: (§1)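 Adult PNH patients, randomized 1:1, took the test compound 25 mg twice daily for 4 weeks then 100 mg twice daily (cohort 1), or 50 mg then 200 mg twice daily (cohort 2). Alternative-pathway target engagement was measured as circulating fragment Bb and by Wieslab assay. Sigmoid Emax models related both to individual steady-state Ctrough at baseline and after 4 weeks at each dose (days 29, 57).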

[3] = tested on: PNH patients with active hemolysis; experiment: Serum LDH levels, phase 2 study of iptacopan monotherapy; type: in vivo, human; details: cohort 2 (50/200 mg bid), until week 12
Summary of the method: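 Primary endpoint: serum LDH reduction ≥60% from baseline, or LDH below ULN, at any time up to week 12. Baseline was the mean of the last 3 screening values before randomization. If LDH had not fallen ≥40% by day 15, the dose was to be raised from day 17, and raised further for cohort 1 at day 29, with a maximum of 200 mg twice daily.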

[4] = tested on: PNH patients with active hemolysis; experiment: Safety and tolerability; type: in vivo, human
[5] = tested on: PNH patients with active hemolysis; experiment: Hb and other markers of hemolysis; type: in vivo, human
Summary of the method: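 Secondary hemolysis markers (total and free Hb, bilirubin, reticulocyte count, RBC count, haptoglobin) were measured in PNH patients over 12 weeks of twice-daily test compound. Dosing was 25 mg for 4 weeks then 100 mg (cohort 1), or 50 mg then 200 mg (cohort 2). Baseline for each variable was the mean of all pretreatment values.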

PNH-type RBCs = experiment: Flow cytometry of PNH-type RBCs and C3 fragment deposition on RBCs; type: in vivo, human
[6] = tested on: PNH patients with persistent hemolysis despite ongoing treatment with eculizumab; details: add-on to eculizumab, week 13; cited from earlier work
fragment Bb = experiment: Circulating fragment of factor B; type: in vivo, human; details: after the first dose of 25 mg twice daily or higher
Summary of the method: as §1

[7] = ref data on file, cited from earlier work
[8] = until data cutoff, listed as iptacopan
[9] = nonclinical and phase 1 studies

CCO[C@H]1CCN(Cc2c(OC)cc(C)c3[nH]ccc23)[C@H](c2ccc(C(=O)O)cc2)C1 [Iptacopan]
Dose proportionality of exposure (AUClast and Cmax) ([1]; 25 to 200 mg twice daily): underproportional in relationship to dose
Mean trough level exposures ([1]; doses of ≥50 mg twice daily, steady state): ≥ 900 ng/mL
AUC(0-t) ([1]; human, plasma, oral, 25 mg): 6290 ng·h/mL
AUC(0-t) ([1]; human, plasma, oral, 200 mg): 19900 ng·h/mL
Cmax ([1]; human, plasma, oral, 200 mg): 4520 ng/mL
Suppression of alternative pathway activity (Wieslab assay) [2]: near-maximal inhibition
LDH levels maintained by all patients [3]: < 1.5 × ULN
AE by preferred term: Abdominal discomfort ([4]; 25 mg/100 mg, n = 7): 2 (28.6) n (%)
AE by preferred term: Blood alkaline phosphatase increased ([4]; 25 mg/100 mg, n = 7): 1 (14.3) n (%)
AE by preferred term: Cough ([4]; 25 mg/100 mg, n = 7): 2 (28.6) n (%)
AE by preferred term: Headache ([4]; 25 mg/100 mg, n = 7): 1 (14.3) n (%)
AE by preferred term: Oropharyngeal pain ([4]; 25 mg/100 mg, n = 7): 2 (28.6) n (%)
AE by preferred term: Pyrexia ([4]; 25 mg/100 mg, n = 7): 2 (28.6) n (%)
AE by preferred term: Upper respiratory tract infection ([4]; 25 mg/100 mg, n = 7): 2 (28.6) n (%)
AEs leading to discontinuation of study treatment, number of events (nE) ([4]; 25 mg/100 mg, n = 7): 0
AEs leading to discontinuation of study treatment, number of patients ([4]; 25 mg/100 mg, n = 7): 0 nS (%)
AEs of mild intensity, number of events (nE) ([4]; 25 mg/100 mg, n = 7): 29
AEs of mild intensity, number of patients ([4]; 25 mg/100 mg, n = 7): 4 (57.1) nS (%)
AEs of moderate intensity, number of events (nE) ([4]; 25 mg/100 mg, n = 7): 2
AEs of moderate intensity, number of patients ([4]; 25 mg/100 mg, n = 7): 1 (14.3) nS (%)
AEs of severe/serious intensity, number of events (nE) ([4]; 25 mg/100 mg, n = 7): 0
AEs of severe/serious intensity, number of patients ([4]; 25 mg/100 mg, n = 7): 0 nS (%)
Study drug-related AEs leading to discontinuation of study treatment, number of events (nE) ([4]; 25 mg/100 mg, n = 7): 0
Study drug-related AEs leading to discontinuation of study treatment, number of patients ([4]; 25 mg/100 mg, n = 7): 0 nS (%)
Study drug-related AEs, number of events (nE) ([4]; 25 mg/100 mg, n = 7): 6
Study drug-related AEs, number of patients ([4]; 25 mg/100 mg, n = 7): 1 (14.3) nS (%)
Total AEs, number of events (nE) ([4]; 25 mg/100 mg, n = 7): 31
Total AEs, number of patients ([4]; 25 mg/100 mg, n = 7): 4 (57.1) nS (%)
AE by preferred term: Abdominal discomfort ([4]; 50 mg/200 mg, n = 6): 0 n (%)
AE by preferred term: Blood alkaline phosphatase increased ([4]; 50 mg/200 mg, n = 6): 1 (16.7) n (%)
AE by preferred term: Headache ([4]; 50 mg/200 mg, n = 6): 3 (50.0) n (%)
AE by preferred term: Oropharyngeal pain ([4]; 50 mg/200 mg, n = 6): 0 n (%)
AE by preferred term: Pyrexia ([4]; 50 mg/200 mg, n = 6): 0 n (%)
AE by preferred term: Upper respiratory tract infection ([4]; 50 mg/200 mg, n = 6): 0 n (%)
AEs leading to discontinuation of study treatment, number of events (nE) ([4]; 50 mg/200 mg, n = 6): 1
AEs leading to discontinuation of study treatment, number of patients ([4]; 50 mg/200 mg, n = 6): 1 (16.7) nS (%)
AEs of mild intensity, number of events (nE) ([4]; 50 mg/200 mg, n = 6): 6
AEs of mild intensity, number of patients ([4]; 50 mg/200 mg, n = 6): 4 (66.7) nS (%)
AEs of moderate intensity, number of events (nE) ([4]; 50 mg/200 mg, n = 6): 1
AEs of moderate intensity, number of patients ([4]; 50 mg/200 mg, n = 6): 1 (16.7) nS (%)
AEs of severe/serious intensity, number of events (nE) ([4]; 50 mg/200 mg, n = 6): 0
AEs of severe/serious intensity, number of patients ([4]; 50 mg/200 mg, n = 6): 0 nS (%)
Study drug-related AEs leading to discontinuation of study treatment, number of events (nE) ([4]; 50 mg/200 mg, n = 6): 1
Study drug-related AEs leading to discontinuation of study treatment, number of patients ([4]; 50 mg/200 mg, n = 6): 1 (16.7) nS (%)
Study drug-related AEs, number of events (nE) ([4]; 50 mg/200 mg, n = 6): 3
Study drug-related AEs, number of patients ([4]; 50 mg/200 mg, n = 6): 3 (50.0) nS (%)
Total AEs, number of events (nE) ([4]; 50 mg/200 mg, n = 6): 7
Total AEs, number of patients ([4]; 50 mg/200 mg, n = 6): 5 (83.3) nS (%)
Deaths ([4]; 13 patients, until data cutoff): No deaths
Tolerability ([4]; 13 patients, until data cutoff): overall well-tolerated and safe
Tolerability ([4]; 13 patients, until data cutoff, listed as iptacopan): safe and well-tolerated
AE by preferred term: Abdominal discomfort ([4]; Total, n = 13): 2 (15.4) n (%)
AE by preferred term: Blood alkaline phosphatase increased ([4]; Total, n = 13): 2 (15.4) n (%)
AE by preferred term: Cough ([4]; Total, n = 13): 2 (15.4) n (%)
AE by preferred term: Headache ([4]; Total, n = 13): 4 (30.8) n (%)
AE by preferred term: Oropharyngeal pain ([4]; Total, n = 13): 2 (15.4) n (%)
AE by preferred term: Pyrexia ([4]; Total, n = 13): 2 (15.4) n (%)
AE by preferred term: Upper respiratory tract infection ([4]; Total, n = 13): 2 (15.4) n (%)
AEs leading to discontinuation of study treatment, number of events (nE) ([4]; Total, n = 13): 1
AEs leading to discontinuation of study treatment, number of patients ([4]; Total, n = 13): 1 (7.7) nS (%)
AEs of mild intensity, number of events (nE) ([4]; Total, n = 13): 35
AEs of mild intensity, number of patients ([4]; Total, n = 13): 8 (61.5) nS (%)
AEs of moderate intensity, number of events (nE) ([4]; Total, n = 13): 3
AEs of moderate intensity, number of patients ([4]; Total, n = 13): 2 (15.4) nS (%)
AEs of severe/serious intensity, number of events (nE) ([4]; Total, n = 13): 0
AEs of severe/serious intensity, number of patients ([4]; Total, n = 13): 0 nS (%)
Study drug-related AEs leading to discontinuation of study treatment, number of events (nE) ([4]; Total, n = 13): 1
Study drug-related AEs leading to discontinuation of study treatment, number of patients ([4]; Total, n = 13): 1 (7.7) nS (%)
Study drug-related AEs, number of events (nE) ([4]; Total, n = 13): 9
Study drug-related AEs, number of patients ([4]; Total, n = 13): 4 (30.8) nS (%)
Total AEs, number of events (nE) ([4]; Total, n = 13): 38
Total AEs, number of patients ([4]; Total, n = 13): 9 nS (%) and 9 (69.2) nS (%)
Study drug-related AEs, number of patients ([4]; Total, n = 13, listed as iptacopan): 4 nS (%)
Dose dependence of the AE profile of the 2 cohorts ([4]; in vivo): no dose-dependent changes in the AE profile
Severe or serious AEs ([4]; until data cutoff): no severe or serious AEs
Breakthrough hemolysis [4, 8]: no breakthrough hemolysis was observed; also recorded: no thromboembolic events or breakthrough hemolysis were reported
Severe or serious AEs [4, 8]: no severe or serious adverse events reported; also recorded: no serious nor severe AEs
Thromboembolic events ([4]; until data cutoff, no prophylactic anticoagulation): No thromboembolic events were reported; also recorded: no thromboembolic events were observed; also recorded: no thromboembolic events or breakthrough hemolysis were reported
Patients with Hb levels above 120 g/L ([5]; week 12, both cohorts): 5
Patients achieving reticulocyte count ≤150 × 10^9/L, number ([5]; week 12, cohort 1): 4
Patients achieving reticulocyte count ≤150 × 10^9/L, percent ([5]; week 12, cohort 1): 66.7%
Patients with Hb levels above 120 g/L ([5]; week 12, cohort 1): 3
Mean bilirubin level ([5]; week 12, cohort 1, baseline 32.4): 11.7 µmol/L
Mean Hb level ([5]; week 12, cohort 1, baseline 88.5): 115.2 g/L
Mean reticulocyte count ([5]; week 12, cohort 1, baseline 217.6): 1.308e+11 L⁻¹
Patients achieving reticulocyte count ≤150 × 10^9/L, number ([5]; week 12, cohort 2): 4
Patients achieving reticulocyte count ≤150 × 10^9/L, percent ([5]; week 12, cohort 2): 100%
Patients with Hb levels above 120 g/L ([5]; week 12, cohort 2): 2
Mean bilirubin level ([5]; week 12, cohort 2, baseline 35.3): 14.8 µmol/L
Mean Hb level ([5]; week 12, cohort 2, baseline 76.9): 109.0 g/L
Mean reticulocyte count ([5]; week 12, cohort 2, baseline 211.1): 1.048e+11 L⁻¹
Clone size (PNH red blood cells, type II+III) (%), mean, Raw (PNH-type RBCs; Week 12, 25 mg/100 mg (cohort 1), baseline 33.6): 82.9%
Clone size (PNH red blood cells, type II+III) (%), mean, Raw (PNH-type RBCs; Week 12, 50 mg/200 mg (cohort 2), baseline 49.1): 91.1%
Effect on C3d deposition on RBC (PNH-type RBCs; both cohorts): near-total abrogation of C3d deposition on RBC
Effect of iptacopan add-on on hemolysis and Hb levels [6]: significant reductions in both intra- and extravascular hemolysis and transfusion-free improvements in Hb levels
Bb levels (fragment Bb): decreased rapidly
Absorption [7, 9]: high absorption
Clearance [7, 9]: moderate clearance
Direct renal excretion (share of clearance) [7]: ~25%
Ethnic sensitivity [7]: no ethnic sensitivity
Food effect [7]: no food effect
Terminal half-life in human plasma [7]: approximately 20 hours

From PMC9636331 (Blood Advances, 2022)
